In publication PMC8802302 (Journal of Medicinal Chemistry, 2021):

Tests used:
16-member kinase panel = test: Eurofins custom enzymatic kinase panel, count of kinases inhibited; assay type: biochemical; details: 16-member Eurofins panel, 1 μM
How it was run: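 Radiometric kinase assays were run with ATP at Km. Each test compound was tested at a single concentration of 1 μM, in duplicate, against each panel kinase, with results as percent of control. The count is the number of kinases at ≤ 10 PoC, i.e. inhibited ≥ 90%.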

[1] = system: 403 wild-type (WT) human kinases; test: DiscoverX scanMAX kinome-wide selectivity screen; assay type: binding; details: 403 WT human kinases; for no. kinases with PoC < 10: DiscoverX scanMAX, 1 μM; for S10 (1 μM): Percentage of screened kinases with PoC values < 10 at 1 μM
LRRK2 = LRRK2 (Homo sapiens, UniProt Q5S007); test: NanoBRET assay follow-up; assay type: cell-based; details: singlicate (n = 1) dose–response
PAMPA permeability = assay type: in vitro ADME; details: PBS pH 7.4, 5 h incubation
How it was run: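 DMSO stocks of test compound were diluted in PBS pH 7.4 and added to the donor side of a precoated PAMPA plate, with PBS pH 7.4 as acceptor, for 5 h. Both compartments were quantified by chemiluminescent nitrogen detection against a calibration curve, with background nitrogen corrected. Effective permeability was calculated from donor and acceptor concentrations, using measured rather than assumed solubility.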

MYLK2 = MYLK2 (Homo sapiens, UniProt Q9H1R3); test: NanoBRET assay follow-up; assay type: cell-based
DRAK1 (DRAK1-NLuc) = biological target: T1, DRAK1 (DRAK1-NLuc) (Homo sapiens, UniProt Q9UEE5); test: NanoBRET cellular target engagement assay; assay type: cell-based; details: HEK293, 0.5 μM tracer K-9; n = 1 where no error, SEM n = 3
T1 sequence (Q9UEE5 1-414): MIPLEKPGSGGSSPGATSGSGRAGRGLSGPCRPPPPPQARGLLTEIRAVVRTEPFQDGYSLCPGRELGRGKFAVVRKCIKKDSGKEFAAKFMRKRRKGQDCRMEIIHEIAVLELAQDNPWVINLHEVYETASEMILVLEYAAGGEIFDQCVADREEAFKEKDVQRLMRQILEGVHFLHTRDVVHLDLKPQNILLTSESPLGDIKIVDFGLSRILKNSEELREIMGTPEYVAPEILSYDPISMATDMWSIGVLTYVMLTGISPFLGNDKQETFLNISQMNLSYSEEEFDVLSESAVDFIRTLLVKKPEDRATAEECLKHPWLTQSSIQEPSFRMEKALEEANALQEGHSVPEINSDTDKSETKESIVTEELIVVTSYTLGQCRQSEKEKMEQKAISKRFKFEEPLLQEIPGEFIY

MARK3 (NLuc-MARK3) = MARK3 (NLuc-MARK3) (Homo sapiens, UniProt P27448); test: NanoBRET cellular target engagement assay; assay type: cell-based
MARK4 (NLuc-MARK4) = biological target: T2, MARK4 (NLuc-MARK4) (Homo sapiens, UniProt Q96L34); test: NanoBRET cellular target engagement assay; assay type: cell-based; details: HEK293, 0.5 μM tracer K-5; n = 1 where no error, SEM n = 2
T2 sequence (Q96L34 1-752): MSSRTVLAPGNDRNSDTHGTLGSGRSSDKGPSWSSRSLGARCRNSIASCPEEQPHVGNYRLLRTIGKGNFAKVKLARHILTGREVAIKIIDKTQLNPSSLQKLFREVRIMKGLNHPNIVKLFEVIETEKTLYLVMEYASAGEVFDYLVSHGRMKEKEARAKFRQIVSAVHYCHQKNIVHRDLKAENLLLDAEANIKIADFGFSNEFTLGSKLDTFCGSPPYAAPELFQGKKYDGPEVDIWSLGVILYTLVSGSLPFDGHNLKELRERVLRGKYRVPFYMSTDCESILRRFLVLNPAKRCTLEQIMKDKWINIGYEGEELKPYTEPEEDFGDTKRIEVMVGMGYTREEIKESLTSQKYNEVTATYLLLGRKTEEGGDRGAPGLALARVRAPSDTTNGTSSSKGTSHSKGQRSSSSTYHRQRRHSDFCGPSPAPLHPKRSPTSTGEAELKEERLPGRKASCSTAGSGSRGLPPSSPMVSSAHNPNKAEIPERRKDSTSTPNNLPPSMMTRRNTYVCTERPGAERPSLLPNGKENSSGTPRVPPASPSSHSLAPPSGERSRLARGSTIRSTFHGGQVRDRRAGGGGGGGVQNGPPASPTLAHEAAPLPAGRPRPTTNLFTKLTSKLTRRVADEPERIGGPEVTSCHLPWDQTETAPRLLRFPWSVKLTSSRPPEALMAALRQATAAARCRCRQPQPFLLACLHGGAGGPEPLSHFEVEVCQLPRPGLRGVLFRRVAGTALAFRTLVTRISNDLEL

TBK1 (NLuc-TBK1) = biological target: T3, TBK1 (NLuc-TBK1) (Homo sapiens, UniProt Q9UHD2); test: NanoBRET cellular target engagement assay; assay type: cell-based; details: HEK293, 0.5 μM tracer K-5; n = 1 where no error, SEM n = 3
T3 sequence (Q9UHD2 1-729): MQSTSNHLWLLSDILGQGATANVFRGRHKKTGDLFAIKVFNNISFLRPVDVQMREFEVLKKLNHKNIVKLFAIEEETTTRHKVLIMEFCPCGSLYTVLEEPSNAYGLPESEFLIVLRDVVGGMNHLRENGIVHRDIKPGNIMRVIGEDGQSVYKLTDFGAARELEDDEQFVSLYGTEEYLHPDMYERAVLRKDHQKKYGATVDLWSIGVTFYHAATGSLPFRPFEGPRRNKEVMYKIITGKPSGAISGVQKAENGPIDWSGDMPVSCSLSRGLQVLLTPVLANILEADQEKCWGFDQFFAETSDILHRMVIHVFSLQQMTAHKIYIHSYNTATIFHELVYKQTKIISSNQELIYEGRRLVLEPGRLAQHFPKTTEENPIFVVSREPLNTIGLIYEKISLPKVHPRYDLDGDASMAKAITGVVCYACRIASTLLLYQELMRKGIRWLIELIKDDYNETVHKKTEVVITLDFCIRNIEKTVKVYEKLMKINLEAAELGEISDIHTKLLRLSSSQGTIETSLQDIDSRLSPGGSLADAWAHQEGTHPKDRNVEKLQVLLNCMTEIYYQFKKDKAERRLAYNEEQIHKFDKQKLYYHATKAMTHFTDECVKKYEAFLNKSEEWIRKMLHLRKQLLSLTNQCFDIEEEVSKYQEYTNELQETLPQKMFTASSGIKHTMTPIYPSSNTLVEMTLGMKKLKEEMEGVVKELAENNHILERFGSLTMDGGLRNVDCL
How it was run: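 HEK293 cells were grown in DMEM with 10% FBS at 37 °C under 5% CO2, passaged every 72 h with trypsin and kept below confluency. Cells expressed NanoLuc fusions (DRAK1-NLuc or NLuc-TBK1). Dose–response was run per the manufacturer's protocol, with 0.5 μM tracer K-9 for DRAK1 and 0.5 μM tracer K-5 for TBK1. SEM was reported where assays were repeated.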

TYK2 = TYK2 (Homo sapiens, UniProt P29597); test: NanoBRET assay follow-up; assay type: cell-based; details: singlicate (n = 1) dose–response
NUAK1 [2] = biological target: T4, NUAK1 (Homo sapiens, UniProt O60285); test: Eurofins kinase enzymatic radiometric assay; assay type: biochemical; details: enzymatic IC50 values
T4 sequence (O60285 1-661): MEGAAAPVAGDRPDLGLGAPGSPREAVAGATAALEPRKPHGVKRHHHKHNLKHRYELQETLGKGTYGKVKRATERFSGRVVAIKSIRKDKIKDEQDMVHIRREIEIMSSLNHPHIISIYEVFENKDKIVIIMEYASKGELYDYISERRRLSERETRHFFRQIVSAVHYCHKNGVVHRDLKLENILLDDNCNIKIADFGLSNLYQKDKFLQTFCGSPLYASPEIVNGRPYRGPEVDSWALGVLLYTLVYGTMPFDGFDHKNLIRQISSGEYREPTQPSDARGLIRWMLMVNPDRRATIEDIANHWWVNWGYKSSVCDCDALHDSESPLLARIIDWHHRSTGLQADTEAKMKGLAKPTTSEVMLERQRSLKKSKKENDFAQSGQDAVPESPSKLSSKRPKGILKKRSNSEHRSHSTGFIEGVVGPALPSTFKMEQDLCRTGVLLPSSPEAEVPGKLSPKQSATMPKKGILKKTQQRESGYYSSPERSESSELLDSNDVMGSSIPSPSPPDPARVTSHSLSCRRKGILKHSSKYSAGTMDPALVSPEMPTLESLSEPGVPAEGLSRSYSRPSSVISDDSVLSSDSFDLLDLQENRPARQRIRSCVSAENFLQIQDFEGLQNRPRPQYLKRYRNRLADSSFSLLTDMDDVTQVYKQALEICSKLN
How it was run: (§1)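 Both kinases of each pair (NUAK1/NUAK2; TBK1/IKKε) were tested in radiometric assays with ATP at Km. Test compounds were run as 9-point dose–response curves in duplicate. IC50 values for the two kinases were then compared as a fold difference.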

NUAK1 [3] = biological target: T4, NUAK1; test: NanoBRET assay follow-up; assay type: cell-based
TBK1 = biological target: T5, TBK1 (Homo sapiens, UniProt Q9UHD2); test: Eurofins kinase enzymatic radiometric assay; assay type: biochemical; details: enzymatic IC50 values
T5 sequence (Q9UHD2 1-729): T3 sequence (Q9UHD2 1-729)
How it was run: as §1

Chain of MYLK2 (Q9H1R3 whole entry): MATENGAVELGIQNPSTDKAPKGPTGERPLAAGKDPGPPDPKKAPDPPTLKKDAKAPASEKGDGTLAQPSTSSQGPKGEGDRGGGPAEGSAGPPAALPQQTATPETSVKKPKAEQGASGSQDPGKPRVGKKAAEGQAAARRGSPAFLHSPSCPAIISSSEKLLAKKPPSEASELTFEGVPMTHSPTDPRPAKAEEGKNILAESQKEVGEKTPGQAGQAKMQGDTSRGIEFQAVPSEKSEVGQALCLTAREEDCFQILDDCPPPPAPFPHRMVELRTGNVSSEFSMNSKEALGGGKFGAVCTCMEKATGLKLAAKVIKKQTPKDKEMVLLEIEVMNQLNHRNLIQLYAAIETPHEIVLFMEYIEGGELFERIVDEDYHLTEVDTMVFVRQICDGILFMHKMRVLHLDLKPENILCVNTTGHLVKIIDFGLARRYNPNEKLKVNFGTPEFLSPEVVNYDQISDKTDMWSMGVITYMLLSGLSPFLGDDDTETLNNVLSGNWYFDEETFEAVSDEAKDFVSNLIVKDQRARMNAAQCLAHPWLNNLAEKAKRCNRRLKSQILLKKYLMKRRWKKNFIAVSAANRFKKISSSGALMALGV
Chain of MARK3 (NLuc-MARK3) (P27448 whole entry): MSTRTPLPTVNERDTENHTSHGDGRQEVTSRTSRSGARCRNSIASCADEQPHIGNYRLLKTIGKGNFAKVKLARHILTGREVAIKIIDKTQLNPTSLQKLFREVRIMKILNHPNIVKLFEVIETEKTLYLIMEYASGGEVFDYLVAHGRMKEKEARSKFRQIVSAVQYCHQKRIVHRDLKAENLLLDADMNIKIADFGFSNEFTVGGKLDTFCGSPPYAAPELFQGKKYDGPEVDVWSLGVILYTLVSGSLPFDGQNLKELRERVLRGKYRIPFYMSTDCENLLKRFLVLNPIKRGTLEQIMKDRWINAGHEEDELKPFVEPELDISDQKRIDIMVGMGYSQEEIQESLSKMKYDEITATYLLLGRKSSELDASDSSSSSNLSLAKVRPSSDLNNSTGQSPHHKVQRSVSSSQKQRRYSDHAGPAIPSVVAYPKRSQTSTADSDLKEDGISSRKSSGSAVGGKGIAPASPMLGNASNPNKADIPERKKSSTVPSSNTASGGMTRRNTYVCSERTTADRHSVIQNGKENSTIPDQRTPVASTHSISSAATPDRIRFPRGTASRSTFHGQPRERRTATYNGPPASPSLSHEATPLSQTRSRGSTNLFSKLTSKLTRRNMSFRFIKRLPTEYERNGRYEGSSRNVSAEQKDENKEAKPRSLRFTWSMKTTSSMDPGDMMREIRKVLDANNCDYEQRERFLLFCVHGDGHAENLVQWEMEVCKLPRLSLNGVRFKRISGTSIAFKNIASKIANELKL
Chain of TYK2 (P29597 whole entry): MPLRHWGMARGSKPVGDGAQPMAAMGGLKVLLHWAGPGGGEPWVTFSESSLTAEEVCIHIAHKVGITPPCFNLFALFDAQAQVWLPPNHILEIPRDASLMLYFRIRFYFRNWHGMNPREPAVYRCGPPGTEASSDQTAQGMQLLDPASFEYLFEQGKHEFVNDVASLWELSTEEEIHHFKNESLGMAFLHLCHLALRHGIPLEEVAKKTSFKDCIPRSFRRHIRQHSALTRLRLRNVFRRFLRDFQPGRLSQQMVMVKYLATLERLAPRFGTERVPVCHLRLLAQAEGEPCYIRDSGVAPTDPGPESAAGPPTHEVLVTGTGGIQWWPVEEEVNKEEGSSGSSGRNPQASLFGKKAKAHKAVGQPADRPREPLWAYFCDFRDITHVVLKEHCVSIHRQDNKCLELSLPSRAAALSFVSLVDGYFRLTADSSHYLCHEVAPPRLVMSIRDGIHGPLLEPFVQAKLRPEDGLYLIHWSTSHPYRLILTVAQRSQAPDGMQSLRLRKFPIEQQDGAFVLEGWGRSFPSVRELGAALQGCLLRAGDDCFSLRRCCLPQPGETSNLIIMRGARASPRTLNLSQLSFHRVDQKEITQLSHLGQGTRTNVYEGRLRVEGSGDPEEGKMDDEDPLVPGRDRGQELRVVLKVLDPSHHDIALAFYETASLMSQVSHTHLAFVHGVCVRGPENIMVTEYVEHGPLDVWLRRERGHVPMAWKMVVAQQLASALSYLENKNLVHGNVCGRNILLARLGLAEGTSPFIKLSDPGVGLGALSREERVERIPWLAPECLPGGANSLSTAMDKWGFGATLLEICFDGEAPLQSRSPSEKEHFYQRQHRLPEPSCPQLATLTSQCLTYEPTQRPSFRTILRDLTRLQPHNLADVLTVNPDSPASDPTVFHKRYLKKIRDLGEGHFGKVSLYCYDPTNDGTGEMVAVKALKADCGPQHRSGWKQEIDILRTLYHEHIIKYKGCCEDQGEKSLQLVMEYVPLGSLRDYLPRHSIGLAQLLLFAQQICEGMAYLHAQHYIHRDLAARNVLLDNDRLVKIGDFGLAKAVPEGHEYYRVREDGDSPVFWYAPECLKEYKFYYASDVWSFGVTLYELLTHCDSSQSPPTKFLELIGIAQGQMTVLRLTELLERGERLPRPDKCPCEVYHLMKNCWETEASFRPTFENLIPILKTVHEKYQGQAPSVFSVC
Chain of LRRK2 (Q5S007 whole entry): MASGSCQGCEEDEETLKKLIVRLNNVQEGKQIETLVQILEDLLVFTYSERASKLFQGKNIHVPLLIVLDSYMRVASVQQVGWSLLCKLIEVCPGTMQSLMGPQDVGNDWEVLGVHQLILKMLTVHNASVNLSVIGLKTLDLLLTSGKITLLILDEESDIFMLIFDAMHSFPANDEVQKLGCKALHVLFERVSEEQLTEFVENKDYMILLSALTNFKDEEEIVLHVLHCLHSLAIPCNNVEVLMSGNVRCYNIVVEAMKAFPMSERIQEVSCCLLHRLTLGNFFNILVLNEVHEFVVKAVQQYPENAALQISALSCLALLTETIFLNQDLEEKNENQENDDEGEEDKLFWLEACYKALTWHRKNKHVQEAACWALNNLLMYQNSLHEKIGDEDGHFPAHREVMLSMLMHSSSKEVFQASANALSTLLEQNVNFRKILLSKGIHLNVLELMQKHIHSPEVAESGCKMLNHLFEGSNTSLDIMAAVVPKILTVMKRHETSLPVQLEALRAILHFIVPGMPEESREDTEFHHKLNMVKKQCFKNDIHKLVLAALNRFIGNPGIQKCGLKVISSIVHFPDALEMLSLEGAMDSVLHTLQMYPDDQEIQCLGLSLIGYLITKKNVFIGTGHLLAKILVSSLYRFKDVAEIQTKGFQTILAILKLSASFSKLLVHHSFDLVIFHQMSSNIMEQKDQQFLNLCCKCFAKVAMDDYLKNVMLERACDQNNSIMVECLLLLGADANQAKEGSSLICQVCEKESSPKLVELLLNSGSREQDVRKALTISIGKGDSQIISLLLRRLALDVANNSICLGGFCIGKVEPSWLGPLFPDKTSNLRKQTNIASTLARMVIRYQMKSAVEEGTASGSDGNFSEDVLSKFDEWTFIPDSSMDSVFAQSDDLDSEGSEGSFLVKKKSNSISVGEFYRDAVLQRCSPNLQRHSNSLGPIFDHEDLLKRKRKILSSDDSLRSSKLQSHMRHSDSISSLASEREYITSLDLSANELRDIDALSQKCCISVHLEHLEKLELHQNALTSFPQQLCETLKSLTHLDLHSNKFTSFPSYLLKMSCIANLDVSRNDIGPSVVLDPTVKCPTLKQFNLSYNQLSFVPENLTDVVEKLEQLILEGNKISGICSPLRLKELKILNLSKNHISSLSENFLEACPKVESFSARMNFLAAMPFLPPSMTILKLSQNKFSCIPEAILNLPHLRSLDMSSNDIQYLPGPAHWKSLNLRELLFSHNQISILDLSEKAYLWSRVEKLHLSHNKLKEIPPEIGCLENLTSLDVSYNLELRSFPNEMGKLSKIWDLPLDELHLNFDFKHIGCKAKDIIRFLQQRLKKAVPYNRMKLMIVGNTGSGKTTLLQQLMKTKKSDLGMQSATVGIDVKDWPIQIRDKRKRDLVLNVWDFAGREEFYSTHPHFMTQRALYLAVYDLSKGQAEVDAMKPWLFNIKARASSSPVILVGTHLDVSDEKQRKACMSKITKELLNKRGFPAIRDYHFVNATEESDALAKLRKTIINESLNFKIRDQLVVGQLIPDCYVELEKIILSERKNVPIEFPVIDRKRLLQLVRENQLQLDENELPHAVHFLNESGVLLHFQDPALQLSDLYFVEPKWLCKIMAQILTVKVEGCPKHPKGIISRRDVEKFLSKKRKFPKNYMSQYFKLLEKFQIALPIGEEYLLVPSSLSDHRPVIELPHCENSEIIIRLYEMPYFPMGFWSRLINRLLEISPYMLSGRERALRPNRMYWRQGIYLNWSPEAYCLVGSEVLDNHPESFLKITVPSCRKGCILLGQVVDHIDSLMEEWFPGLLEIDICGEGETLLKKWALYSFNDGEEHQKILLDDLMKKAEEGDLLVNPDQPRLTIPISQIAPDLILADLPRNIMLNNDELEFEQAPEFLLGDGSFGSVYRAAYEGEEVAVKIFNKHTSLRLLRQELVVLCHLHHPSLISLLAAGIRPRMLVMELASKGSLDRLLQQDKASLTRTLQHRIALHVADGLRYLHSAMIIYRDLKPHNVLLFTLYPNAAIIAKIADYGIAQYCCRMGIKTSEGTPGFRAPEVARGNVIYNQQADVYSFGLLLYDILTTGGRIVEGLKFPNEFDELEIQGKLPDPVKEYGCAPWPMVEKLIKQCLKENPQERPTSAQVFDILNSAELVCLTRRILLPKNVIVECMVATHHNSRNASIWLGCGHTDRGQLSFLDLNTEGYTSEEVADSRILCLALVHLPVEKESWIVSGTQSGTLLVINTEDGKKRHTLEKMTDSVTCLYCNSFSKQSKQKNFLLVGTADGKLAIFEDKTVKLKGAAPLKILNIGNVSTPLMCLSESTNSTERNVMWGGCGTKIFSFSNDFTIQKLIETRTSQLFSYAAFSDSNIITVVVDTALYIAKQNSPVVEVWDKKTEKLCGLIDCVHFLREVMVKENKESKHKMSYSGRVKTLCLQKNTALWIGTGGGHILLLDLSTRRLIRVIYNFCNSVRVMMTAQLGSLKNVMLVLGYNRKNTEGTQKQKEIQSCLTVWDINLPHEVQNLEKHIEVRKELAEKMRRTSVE

Cc1nn(CC(F)(F)F)cc1Nc1ncc(C2CC2)c(NCCc2c[nH]cn2)n1 [Compound 3, N^4-(2-(1H-Imidazol-4-yl)ethyl)-5-cyclopropyl-N^2-(3-methyl-1-(2,2,2-trifluoroethyl)-1H-pyrazol-4-yl)pyrimidine-2,4-diamine]
no. kinases ≤ 10 PoC in enzyme panel (16-member kinase panel): 0 | no. kinases with PoC < 10 [1]: 2 | S10 (1 μM) [1]: 0.005 | LRRK2 NanoBRET IC50 (LRRK2): did not have any activity | Pe (permeability coefficient, PAMPA) (PAMPA permeability): low permeability

Cc1nn(CC(F)(F)F)cc1Nc1nccc(NCCc2cnc[nH]2)n1 [Compound 15, N^4-(2-(1H-Imidazol-5-yl)ethyl)-N^2-(3-methyl-1-(2,2,2-trifluoroethyl)-1H-pyrazol-4-yl)pyrimidine-2,4-diamine]
no. kinases ≤ 10 PoC in enzyme panel (16-member kinase panel): 0 | no. kinases with PoC < 10 [1]: 0 | fold loss in potency, enzymatic versus NanoBRET, MYLK2 (MYLK2): < 10 fold | MYLK2 NanoBRET IC50 (MYLK2; singlicate (n = 1) dose–response): single digit micromolar activity | Pe (permeability coefficient, PAMPA) (PAMPA permeability): low permeability

O=C(NCCCNc1nc(Nc2cccc(NC(=O)N3CCCC3)c2)ncc1Br)C1CCC1 [Compound 18, N-(3-((5-Bromo-4-((3-(cyclobutanecarboxamido)propyl)amino)pyrimidin-2-yl)amino)phenyl)pyrrolidine-1-carboxamide]
no. kinases ≤ 10 PoC in enzyme panel (16-member kinase panel): 16 | no. kinases with PoC < 10 [1]: 90 | S10 (1 μM) [1]: 0.223 | DRAK1 NanoBRET IC50 (DRAK1 (DRAK1-NLuc)): submicromolar | MARK3 NanoBRET IC50 (MARK3 (NLuc-MARK3); HEK293, 0.5 μM tracer K-9, n = 1 where no error, SEM n = 2): submicromolar | MARK4 NanoBRET IC50 (MARK4 (NLuc-MARK4)): submicromolar | TBK1 NanoBRET IC50 (TBK1 (NLuc-TBK1)): submicromolar

NS(=O)(=O)c1ccc(CNc2ccnc(Nc3cccc(CN4CCOCC4)c3)n2)cc1 [Compound 19, 4-(((2-((3-(Morpholinomethyl)phenyl)amino)pyrimidin-4-yl)amino)methyl)benzenesulfonamide]
no. kinases ≤ 10 PoC in enzyme panel (16-member kinase panel): 0 | no. kinases with PoC < 10 [1]: 3 | S10 (1 μM) [1]: 0.007 | TYK2 NanoBRET IC50 (TYK2): did not have any activity

NS(=O)(=O)c1ccc(CNc2nc(Nc3cccc(NC(=O)N4CCCC4)c3)ncc2Br)cc1 [Compound 13, N-(3-((5-Bromo-4-((4-sulfamoylbenzyl)amino)pyrimidin-2-yl)amino)phenyl)pyrrolidine-1-carboxamide]
fold difference between NUAK1 and NUAK2 (NUAK1 [2]): ~3 fold | no. kinases ≤ 10 PoC in enzyme panel (16-member kinase panel): 4 | S10 (1 μM) [1]: 0.03 | Pe (permeability coefficient, PAMPA) (PAMPA permeability): below the limit of quantitation

O=C(NCCCNc1nc(Nc2cccc(NC(=O)N3CCCC3)c2)ncc1I)c1cccs1 [BX-795, reference compound]
no. kinases ≤ 10 PoC in enzyme panel (16-member kinase panel): 16 | IC50 (MARK3 (NLuc-MARK3)): 515 nM | IC50 (NUAK1 [3]): 187 nM | fold loss in potency, enzymatic to NanoBRET, NUAK1 (NUAK1 [3]; published enzymatic IC50 vs NanoBRET IC50): ~34 fold

Cc1nn(CC(F)(F)F)cc1Nc1ncc(C2CC2)c(NCc2ccc(S(N)(=O)=O)cc2)n1 [Compound 5, 4-(((5-Cyclopropyl-2-((3-methyl-1-(2,2,2-trifluoroethyl)-1H-pyrazol-4-yl)amino)pyrimidin-4-yl)amino)methyl)benzenesulfonamide]
fold difference in potency for TBK1 and IKKε (TBK1): 8 fold | no. kinases ≤ 10 PoC in enzyme panel (16-member kinase panel): 1 | no. kinases with PoC < 10 [1]: 2 | S10 (1 μM) [1]: 0.005 | Pe (permeability coefficient, PAMPA) (PAMPA permeability): below the limit of quantitation

NS(=O)(=O)c1ccc(CNc2ccnc(Nc3cccc(NC(=O)N4CCCC4)c3)n2)cc1 [Compound 16, N-(3-((4-((4-Sulfamoylbenzyl)amino)pyrimidin-2-yl)amino)phenyl)pyrrolidine-1-carboxamide]
no. kinases ≤ 10 PoC in enzyme panel (16-member kinase panel): 0 | no. kinases with PoC < 10 [1]: 1 | TYK2 NanoBRET IC50 (TYK2): did not have any activity | Pe (permeability coefficient, PAMPA) (PAMPA permeability): below the limit of quantitation
